Hits are enriched below; roughly 9.8% of the tested compounds scored in any of these assays.
Lmaj promast – inhibitors of Leishmania major promastigote growth; Leishmania major promastigotes, resazurin fluorescence viability; inhibition, % at 10 µM; actives 9% (n = 200,000); in the data active = inhibition above about 50%;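 also: promastigotes grown with compound for 44 hours at 28 °C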
PMI act – activators of human phosphomannose isomerase; activation factor at 20 µM; actives 0.005% (n = 190,000); AID 1214; P34949; purified human PMI, coupled resazurin fluorescence, 20 min; active compounds read high; 1 = vehicle control, 0 substrate-free wells;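 active = activation factor of 2 or more at 20 µM, relative to plate controls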
Rad51 HR inh – Rad51 (human) homologous recombination inhibition; Q06609; AID 1385; actives 0.085% (n = 200,000); hRad51 DNA strand exchange, fluorescence dequenching; inhibition, % at 10 µM;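 active = inhibition above 40% at the single screening dose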
Target sequence (Q06609 whole entry, looked up): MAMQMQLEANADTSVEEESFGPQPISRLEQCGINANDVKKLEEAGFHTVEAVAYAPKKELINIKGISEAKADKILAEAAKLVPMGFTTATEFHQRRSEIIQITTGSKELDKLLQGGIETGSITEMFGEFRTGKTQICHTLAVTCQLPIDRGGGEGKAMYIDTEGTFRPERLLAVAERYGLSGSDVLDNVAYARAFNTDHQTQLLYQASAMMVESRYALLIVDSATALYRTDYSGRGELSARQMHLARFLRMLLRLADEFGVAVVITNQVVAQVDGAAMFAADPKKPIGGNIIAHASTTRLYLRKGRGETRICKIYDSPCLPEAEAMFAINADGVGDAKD
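System: hRad51 filaments on single-stranded DNA; reagent: Fluorescein- and BHQ1-tagged 47-mer duplex; compound dosing: one concentration, 10 µM final; timing: filaments 15 min 37 °C, then compound 30 min; measured by: fluorescein emission 520 nm, excitation 485 nm; benchmarks: per-plate controls and blanks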
WT yeast gro inh – growth inhibition of WT yeast, mitochondrial fusion screen | mitochondrial fusion phenotypic screen, WT strain | actives 2.1% (n = 190,000) | inhibition, % at 10 µM | AID 1362; in the data active = inhibition above about 58%; tested in S. cerevisiae
m-calpain inh – inhibitors of pig calpain II; purified calpain II, fluorogenic peptide substrate, 30 min; inhibition, % at 16 µM; actives 0.37% (n = 220,000); AID 1236;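 active = inhibition above about 50%, limit read from the data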
PMI act satM6P – PMI (human) activation, high substrate. activation factor at 20 µM. coupled PMI enzyme assay, resazurin fluorescence, 20 min; active compounds read high; 1 = untreated enzyme, 0 = substrate-free blank. P34949. actives 0.34% (n = 190,000);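 active = activation factor of 2 or more at 20 µM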
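Material: human phosphomannose isomerase with PGI, G6PDH, diaphorase coupling enzymes; amount: PMI at 15 ng/mL final; also added: Mannose-6-phosphate 1.0 mM (near-saturating) plus 0.22 mM NADP+; incubation: enzyme reaction with compound 20 min at room temperature; signal: resorufin fluorescence (Ex 544/Em 590 nm) from resazurin via diaphorase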
Each line names hits and unclear results; the compound was inactive in the other large screens.

CC(C)NC(=O)C1CCN(C2CCN(C(=O)c3cc4c(s3)CCCCC4)CC2)CC1	Lmaj promast 89.3 (no result: Rad51 HR inh)
Fc1ccc(NC(=S)N2CCCC2)cc1Cl	Lmaj promast 95
O=[N+]([O-])c1ccc(Sc2cccc[n+]2[O-])c2nonc12	none (no result: Lmaj promast, PMI act, WT yeast gro inh, PMI act satM6P)
Cc1ccc2nc(Cl)c3cc(C(=O)NCCCN4CCCC4)sc3c2c1	Lmaj promast 101
O=C(O)c1sc2cccc(Cl)c2c1Cl	none (no result: PMI act, PMI act satM6P)
COc1ccccc1NC(=O)N(Cc1ccc2c(c1)OCO2)Cc1nc2ccccc2c(=O)[nH]1	none
COc1ccc(OC)c(-c2csc(NC(=O)CSc3ccc([N+](=O)[O-])cc3)n2)c1	Lmaj promast 85 (no result: Rad51 HR inh)
CCC(c1nnnn1C1CCCCC1)N(Cc1ccco1)Cc1cc2ccc(OC)cc2[nH]c1=O (stereo not drawn)	Lmaj promast 74.3
CCOc1cc2c(cc1OCC)C(c1ccccc1)N(c1ccccc1)C(=O)C2 (stereo not drawn)	Lmaj promast 81
COC(=O)c1cc(=O)n(Cc2cccs2)c(=Nc2ccc(F)cc2)s1	Lmaj promast 97.6
Cc1ccc(CN(c2ccc(C(=O)NCC3CCCO3)cc2)S(C)(=O)=O)cc1 (stereo not drawn)	none
COc1ccc(CNCc2cn(-c3cccc(F)c3)nc2-c2ccc(C)o2)cc1	Lmaj promast 96, WT yeast gro inh 71
COC(=O)c1ccc(NC(=S)Nc2ccccc2)cc1	none
O=C(c1cccs1)N1N=C(c2ccccc2)CC1c1ccccc1O (stereo not drawn)	none
O=[N+]([O-])c1ccccc1/C=N/N1CCN(c2ccncc2S(=O)(=O)N2CCCCC2)CC1	Lmaj promast 99
O=C(CN1CCC(c2nc3ccccc3s2)CC1)NCc1ccccc1	Lmaj promast 87
COC(=O)C1C(=O)C2=C(CC1C)NC(C)=C(C(=O)OC(C)C)C2c1ccc(OC)c(O)c1 (stereo not drawn)	none
C=CCNC(=O)CSc1nnc(-c2ccccc2Br)n1-c1cccc(C(F)(F)F)c1	Lmaj promast 79
Cc1ccc(NC(=O)c2cccc(OCc3c(C)noc3C)c2)cc1	Lmaj promast 82.7
O=c1[nH][nH]c(-c2ccccc2O)c1C(C[N+](=O)[O-])c1cccc(Cl)c1 (stereo not drawn)	Lmaj promast 100
O=C(NC(=S)Nc1ccc(CN2CCOCC2)cc1)c1ccc([N+](=O)[O-])cc1Cl	Lmaj promast 100
COCCNC(=O)C1CCC(Cn2c(=S)[nH]c3ccccc3c2=O)CC1 (stereo not drawn)	none
CC(C)c1ccccc1NC(=O)COC(=O)c1cc(=O)[nH]c(=O)[nH]1	none
COc1ccc(-c2cc(C(=O)NNC3=NCCC3)c3c(C)nn(-c4ccccc4)c3n2)cc1	none
Oc1ccc(/C=N/Nc2ccnc3cc(Cl)ccc23)c(O)c1	none (no result: Lmaj promast, PMI act, WT yeast gro inh, PMI act satM6P)
CCCCCNc1nc(-c2ccccc2)nc(-n2ccnc2)n1	none
CC(/C=N/NC(=O)c1cc(-c2cccnc2)nc2c1c(C)nn2-c1ccccc1)=C\c1ccccc1	Lmaj promast 57
CCCCSc1nc(C)cc(SCC(=O)N/N=C/c2cccc(OC)c2O)n1	Lmaj promast 99 (no result: Rad51 HR inh)
CCOP(=O)(OCC)C(NC(=O)c1cc([N+](=O)[O-])cc([N+](=O)[O-])c1)C(F)(F)F (stereo not drawn)	none
C/C(=N\NC(=S)NCc1ccccc1)c1cccc(Br)c1	WT yeast gro inh 70 (no result: Rad51 HR inh)
Fc1ccc(Nc2ccnc(Nc3ccc(F)cc3)n2)cc1	Lmaj promast 95
CN(C)S(=O)(=O)c1cccc(-c2nnc(SCCNCCO)n2-c2ccc(F)cc2)c1	none
CC1CCN(c2ncnc3ccccc23)CC1	none
CCc1ccc(OCC(=O)Nc2ccc(-c3nc4ccccc4o3)c(O)c2)cc1	none
O=C(c1ccc(CN2CCc3ccccc3C2)cc1)N1CCN(c2ccc(F)cc2)CC1	none (no result: PMI act, WT yeast gro inh, m-calpain inh, PMI act satM6P)
O=C(COC(=O)c1ccc(S(=O)(=O)NCc2ccco2)cc1)Nc1ccc(Cl)cn1	none
O=c1[nH]c(CN2CCN(c3ccccc3)CC2)nc2scc(-c3ccccc3)c12	Lmaj promast 67
Oc1ccccc1/C=N/Nc1ncc(Br)cn1	none
Cc1cc(C(=O)Nn2c(C3CCCCC3)nc3ccccc3c2=O)ccc1[N+](=O)[O-]	WT yeast gro inh 74
C=CCNCC(O)COc1ccc(C(C)=O)cc1OC (stereo not drawn)	none (no result: Lmaj promast, PMI act, WT yeast gro inh, PMI act satM6P)
CC(=O)Nc1ccc(S(=O)(=O)N2CCN(C)CC2)cc1	WT yeast gro inh 64
CCOC(=O)C1(Cc2ccccc2C(F)(F)F)CCN(C(C)COC)CC1 (stereo not drawn)	none (no result: Rad51 HR inh)
COc1cccc(NC(=O)N(Cc2ccco2)C(C)c2cccs2)c1 (stereo not drawn)	Lmaj promast 60.6
Clc1cccc(Oc2ncccn2)c1	Lmaj promast 50.3
CCCc1cc(-c2n[nH]c(=S)n2C(C)c2ccccc2)cs1 (stereo not drawn)	WT yeast gro inh 64
CC(C)(C)C(=O)NC1(C(F)(F)F)NC(=O)N(Cc2ccccc2)C1=O (stereo not drawn)	none (no result: Lmaj promast, PMI act, Rad51 HR inh, WT yeast gro inh, PMI act satM6P)
c1cncc(-c2nc(N3CCCCCC3)c3ccccc3n2)c1	none (no result: Rad51 HR inh)
Cc1[nH]c2ccccc2c1C(=O)CCl	Lmaj promast 99
CCCC(=O)Nc1ccc(C(=O)NNC(=S)NC(=O)c2ccc(Br)o2)cc1	none
CCOc1ccc(C2Nc3ccc4ccccc4c3-c3c2c(=O)oc2ccccc32)cc1 (stereo not drawn)	Lmaj promast 56
Cc1ccc2[nH]c(=O)c3cc(C(=O)NCCN4CCN(C)CC4)sc3c2c1	none
O=[N+]([O-])c1ccc(O)c(-c2nc(-c3ccccc3)c(-c3cccs3)[nH]2)c1	WT yeast gro inh 72
COC(=O)Cc1[nH]nc2c1C(c1ccc(O)c(OC)c1)C(C#N)=C(N)O2 (stereo not drawn)	none (no result: Lmaj promast, PMI act, WT yeast gro inh, PMI act satM6P)
CCOC(=O)c1cccc(NC(=O)Nc2ccc3c(c2)C(=O)OC3)c1	none (no result: Lmaj promast, PMI act, WT yeast gro inh, PMI act satM6P)
CCN(CC)c1nc(-c2ccccc2)ncc1S(=O)(=O)c1ccc(C)cc1	WT yeast gro inh 62 (no result: Rad51 HR inh)
O=C(CN1C(=O)NC2(CCCC2)C1=O)OCc1cc(=O)n2cc(Br)ccc2n1	none (no result: Lmaj promast, PMI act, WT yeast gro inh, PMI act satM6P)
O=C(C1CC=CCC1)N1CCC(CO)(Cc2ccc(Cl)cc2)CC1 (stereo not drawn)	none
COc1ccc(-n2cnnc2SCC(=O)Nc2cc(C)on2)cc1	Rad51 HR inh 44
COC(=O)c1[nH]c2ccc(Br)cc2c1NC(=O)CN1CCN(C2CCCCC2)CC1	Lmaj promast 100.5
CC(=O)c1ccc(NC(=O)COc2ccc3c(c2)OCO3)cc1	none
Cc1oc2c(c1C(=O)c1ccccc1)C(=O)C(=O)c1ccccc1-2	Lmaj promast 100
COc1ccccc1-c1c(C#N)c(N)nc2c1CCc1ccccc1-2	Lmaj promast 87, WT yeast gro inh 67
COCCNC(=O)C(=O)NNC(=O)CCc1ccccc1	none
